This is an account of results in ChEMBL document CHEMBL1123779, “Modifications of primaquine as antimalarials. 4. 5-Alkoxy derivatives of primaquine” (J Med Chem, 1987).

In data set [1] the test system is Plasmodium cynomolgi. In words: Cures in Plasmodium cynomolgi infected Rhesus monkeys (Macaca mulatta) on 0.316 mg/kg/day after 7 days; cured 0 of 2. The data set is classed as functional.
For data set [2], the system named is Plasmodium cynomolgi. In words: Cures in Plasmodium cynomolgi infected Rhesus monkeys (Macaca mulatta) on 1 mg/kg/day after 7 days; cured 3 of 3. It counts as functional.
In data set [3] the test system is Plasmodium cynomolgi. In words: Cures in Plasmodium cynomolgi infected Rhesus monkeys (Macaca mulatta) on 10.0 mg/kg/day after 7 days; cured 1 of 1. The data set is classed as functional.
Data set [4] concerns Mus musculus. In words: Suppressive blood schizonticidal antimalarial activity evaluated in the trophozoite-induced Plasmodium berghei infection in mice (Mus musculus) at a dose 160 mg/kg given as no. of cures. It counts as functional. An outline of the steps: (§1)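 Run at the Rane Laboratory with blood-induced P. berghei infections in mice, five animals per group. A cure is a mouse surviving to 60 days postinfection. Deaths before day 6 are recorded separately as toxic deaths. Activity is scored from the increase in mean survival time over untreated controls, and counts as active when treated MST is more than twice control MST.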

Data set [5] concerns Mus musculus. In words: Suppressive blood schizonticidal antimalarial activity evaluated in the trophozoite-induced Plasmodium berghei infection in mice (Mus musculus) at a dose 80 mg/kg given as no. of cures. It counts as functional. An outline of the steps: as §1
In data set [6] the test system is Plasmodium berghei. In words: Suppressive blood schizonticidal antimalarial activity evaluated in the trophozoite-induced Plasmodium berghei infection in mice (Mus musculus) at a dose 640 mg/kg given as number of toxic deaths. The data set is classed as toxicity, organism-based. Also on record: dose 640 mg/kg. The note with it: in vivo. An outline of the steps:
(§2)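 Rane Laboratory mouse test with blood-induced P. berghei infection, five mice per group. Toxic deaths are deaths occurring before the 6th day postinfection.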

For data set [7], the system named is Plasmodium berghei. In words: Blood schizonticidal antimalarial activity in the trophozoite-induced Plasmodium berghei infection in mice (Mus musculus) at 20 mg/kg. The data set is classed as functional. Also on record: unit not given beside the values. Put shortly: (§3)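 Run at the Rane Laboratory in mice infected with blood-induced P. berghei, five animals per group. Activity is the increase in mean survival time over untreated infected controls. A compound counts as active when treated-group MST is more than twice the control MST. Cures are mice surviving at 60 days postinfection.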

Data set [8] deals with Mus musculus. In words: Suppressive blood schizonticidal antimalarial activity evaluated in the trophozoite-induced Plasmodium berghei infection in mice (Mus musculus) at a dose 320 mg/kg. The data set is classed as functional. An outline of the steps: as §3
The test system of data set [9] is Mus musculus. In words: Suppressive blood schizonticidal antimalarial activity evaluated in the trophozoite-induced Plasmodium berghei infection in mice (Mus musculus) at a dose 40 mg/kg. Also on record: unit not given beside the values. It counts as functional. Put shortly: as §3
Data set [10] has as its system Plasmodium cynomolgi. In words: Cures in Plasmodium cynomolgi infected Rhesus monkeys (Macaca mulatta) on 1 mg/kg/day after 7 days; cured 2 of 2. It counts as functional.
The test system of data set [11] is Plasmodium cynomolgi. In words: Cures in Plasmodium cynomolgi infected Rhesus monkeys (Macaca mulatta) on 0.1 mg/kg/day after 7 days (x7); cured 0 of 2. The data set is classed as functional.
Data set [12] deals with Mus musculus. In words: Suppressive blood schizonticidal antimalarial activity evaluated in the trophozoite-induced Plasmodium berghei infection in mice (Mus musculus) at a dose 10 mg/kg given as no. of cures. It counts as functional. Put shortly: as §1
The subject of data set [13] is Mus musculus. In words: Suppressive blood schizonticidal antimalarial activity evaluated in the trophozoite-induced Plasmodium berghei infection in mice (Mus musculus) at a dose 20 mg/kg given as no. of cures. The data set is classed as functional. Put shortly: as §1
The subject of data set [14] is Plasmodium berghei. In words: Blood schizonticidal activity in trophozoite-induced Plasmodium berghei infected mice (Mus musculus) at 40 mg/kg; numbers cured. It counts as functional. An outline of the steps:
as §1

Data set [15] concerns Mus musculus. In words: Suppressive blood schizonticidal antimalarial activity evaluated in the trophozoite-induced Plasmodium berghei infection in mice (Mus musculus) at a dose 5 mg/kg given as no. of cures. It counts as functional. Put shortly:
as §1

For data set [16], the system named is Mus musculus. In words: Suppressive blood schizonticidal antimalarial activity evaluated in the trophozoite-induced Plasmodium berghei infection in mice (Mus musculus) at a dose 160 mg/kg given as no. of toxic deaths. The data set is classed as functional. Put shortly: as §2
In data set [17] the test system is Mus musculus. In words: Suppressive blood schizonticidal antimalarial activity evaluated in the trophozoite-induced Plasmodium berghei infection in mice (Mus musculus) at a dose 40 mg/kg given as number of toxic deaths. The data set is classed as ADME, organism-based. Details: dose 40 mg/kg. The note with it: in vivo. An outline of the steps:
as §2

The subject of data set [18] is Mus musculus. In words: Suppressive blood schizonticidal antimalarial activity evaluated in the trophozoite-induced Plasmodium berghei infection in mice (Mus musculus) at a dose 2.5 mg/kg. It counts as functional. An outline of the steps: as §3
In data set [19] the test system is Plasmodium cynomolgi. In words: Cures in Plasmodium cynomolgi infected Rhesus monkeys (Macaca mulatta) on 0.316 mg/kg/day after 7 days; cured 0 of 1. The data set is classed as functional.
Data set [20] concerns Plasmodium cynomolgi. In words: Cures in Plasmodium cynomolgi infected Rhesus monkeys (Macaca mulatta) on 0.316 mg/kg/day after 7 days; cured 1 of 1. It counts as functional.
Data set [21] has as its system Plasmodium cynomolgi. In words: Cures in Plasmodium cynomolgi infected Rhesus monkeys (Macaca mulatta) on 1 mg/kg/day after 7 days; cured 0 of 1. It counts as functional.
Data set [22] relates to Mus musculus. In words: Suppressive blood schizonticidal antimalarial activity evaluated in the trophozoite-induced Plasmodium berghei infection in mice (Mus musculus) at a dose 320 mg/kg given as no. of toxic deaths. It counts as functional. Put shortly:
as §2

Data set [23] concerns Mus musculus. In words: Suppressive blood schizonticidal antimalarial activity evaluated in the trophozoite-induced Plasmodium berghei infection in mice (Mus musculus) at a dose 10 mg/kg. The data set is classed as functional. An outline of the steps:
as §3

Data set [24] relates to Mus musculus. In words: Suppressive blood schizonticidal antimalarial activity evaluated in the trophozoite-induced Plasmodium berghei infection in mice (Mus musculus) at a dose 80 mg/kg. The data set is classed as functional. Details: unit not given beside the values. Put shortly: as §3
The test system of data set [25] is Plasmodium cynomolgi. In words: Cures in Plasmodium cynomolgi infected Rhesus monkeys (Macaca mulatta) on 0.316 mg/kg/day after 7 days; cures 2 of 2. The data set is classed as functional.
Data set [26] relates to Plasmodium cynomolgi. In words: Cures in Plasmodium cynomolgi infected Rhesus monkeys (Macaca mulatta) on 1 mg/kg/day after 7 days; cured 1 of 1. The data set is classed as functional.
Data set [27] relates to Plasmodium cynomolgi. In words: Radical curative antimalarial activity against Plasmodium cynomolgi in Rhesus monkeys (Macaca mulatta) at 1 mg/kg/day over 7 days; cured 4 of 4. The data set is classed as functional.
Data set [28] deals with Plasmodium cynomolgi. In words: Cures in Plasmodium cynomolgi infected Rhesus monkeys (Macaca mulatta) on 10.0 mg/kg/day after 7 days. It counts as functional, organism-based.
Data set [29] deals with Plasmodium cynomolgi. In words: Cures in Plasmodium cynomolgi infected Rhesus monkeys (Macaca mulatta) on 3.16 mg/kg/day after 7 days; cured 0 of 1. It counts as functional.
Data set [30] deals with Mus musculus. In words: Suppressive blood schizonticidal antimalarial activity evaluated in the trophozoite-induced Plasmodium berghei infection in mice (Mus musculus) at a dose 320 mg/kg given as number of cures. It counts as functional. Put shortly:
as §1

The subject of data set [31] is Mus musculus. In words: Suppressive blood schizonticidal antimalarial activity evaluated in the trophozoite-induced Plasmodium berghei infection in mice (Mus musculus) at a dose 640 mg/kg given as no. of cures. The data set is classed as functional. Put shortly: as §1

Each structure is given as a SMILES string.

Regarding `CCCCCCOc1c(OC)cc(NC(C)CCCN)c2ncccc12` (stereo not drawn), the Cures/no. of animals in the data set on Plasmodium cynomolgi [1] is recorded as 0; with Plasmodium cynomolgi [2] it was 3; in the data set with Plasmodium cynomolgi [3], 1. Moreover, the Cures in the data set on Mus musculus [4] and in the data set on Mus musculus [5] was 1 each time. The same compound returned a Toxic deaths in the data set with Plasmodium berghei [6] of 1. The “Delta MST” value in the data set with Plasmodium berghei [7] turned out to be 3.7; with Mus musculus [8], 0.1; in the data set with Mus musculus [9] it was 6.5.
As to `COCCCCCCOc1c(OC)cc(NC(C)CCCN)c2nccc(C)c12` (stereo not drawn), the Cures/no. of animals worked out at 2 with Plasmodium cynomolgi [10], 0 in the data set on Plasmodium cynomolgi [11] and 0 in the data set with Plasmodium cynomolgi [19]. For the same compound, the Cures in the data set with Mus musculus [12] came to 3; in the data set with Mus musculus [13], 2; with Plasmodium berghei [14], 2; in the data set with Mus musculus [15] it was 1. Further, the Toxic deaths in the data set with Mus musculus [16] was found to be 5; with Mus musculus [17], 3; in the data set on Plasmodium berghei [6], 5. Besides, the “Delta MST” value in the data set with Mus musculus [18] is reported as 6.9.
Consider `CCCCCCOc1c(OC)cc(NC(C)CCCN)c2nc(C)ccc12` (stereo not drawn), for which the Cures/no. of animals was 1 in the data set with Plasmodium cynomolgi [20], 0 in the data set on Plasmodium cynomolgi [21] and 0 in the data set with Plasmodium cynomolgi [11]. The figures for the Cures in the data set with Mus musculus [4] and in the data set with Plasmodium berghei [14] were 3 and 1, respectively. The Toxic deaths with Mus musculus [22] and with Plasmodium berghei [6] was 3 each time. For the same compound, the “Delta MST” value is 6 in the data set on Plasmodium berghei [7], 2.7 with Mus musculus [23] and 11.4 in the data set on Mus musculus [24].
Take `CCCOc1c(OC)cc(NC(C)CCCN)c2nccc(C)c12` (stereo not drawn): the Cures/no. of animals in the data set on Plasmodium cynomolgi [25] is listed as 2; in the data set with Plasmodium cynomolgi [26] it was 1; in the data set with Plasmodium cynomolgi [11] it was 0. Moreover, the figures for the Cures in the data set with Mus musculus [12], in the data set on Mus musculus [13] and in the data set on Mus musculus [15] were 1, 3 and 1, respectively. Besides, the results for the Toxic deaths in the data set with Mus musculus [16], with Mus musculus [17] and with Plasmodium berghei [6] were 5, 3 and 5, respectively. For the same compound, the “Delta MST” value in the data set with Mus musculus [18] came out at 6.
For `CCCCCCCOc1c(OC)cc(NC(C)CCCN)c2nccc(C)c12` (stereo not drawn), the Cures/no. of animals in the data set on Plasmodium cynomolgi [25] was 2; with Plasmodium cynomolgi [27] it was 4; in the data set on Plasmodium cynomolgi [28], “Toxic”; with Plasmodium cynomolgi [11], 0. Besides, the Cures is listed as 3 in the data set with Mus musculus [12]; 5 in the data set with Mus musculus [13]; 4 in the data set with Plasmodium berghei [14]; 3 in the data set on Mus musculus [15]; 2 with Mus musculus [5]. Moreover, the Toxic deaths with Mus musculus [16] came out at 1; with Mus musculus [22], 5; in the data set with Plasmodium berghei [6], 5. In addition, in the data set on Mus musculus [18], the “Delta MST” value was 7.9.
For `CCCCCCCCCCOc1c(OC)cc(NC(C)CCCN)c2nccc(C)c12` (stereo not drawn), the Cures/no. of animals in the data set on Plasmodium cynomolgi [21] is on record as 0; in the data set on Plasmodium cynomolgi [3], 1; with Plasmodium cynomolgi [29], 0. Besides, the Cures was found to be 4 in the data set with Mus musculus [4]; 2 in the data set on Mus musculus [13]; 5 in the data set on Mus musculus [30]; 3 in the data set with Plasmodium berghei [14]; 4 in the data set on Mus musculus [31]; 4 in the data set on Mus musculus [5]. In addition, the “Delta MST” value in the data set on Mus musculus [23] is given as 1.8.
